According to PMC6714550 (Investigational new drugs, 2018):
Like-named read-outs stand apart in the source and are kept apart here. Values belong to the molecule of their own block, whether it stands above or below them.

What was measured:
[1] = Plasma pharmacokinetics, cycle 1; type: in vivo, human
How it was run: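 Patients with advanced GIST took an oral pan-FGFR kinase inhibitor (test compound) once daily at escalating dose levels (25–125 mg), with a second oral tyrosine kinase inhibitor at 400 mg once daily, in 28-day cycles. Blood was sampled at prespecified cycle 1 timepoints. Plasma parent drug, partner drug and its active metabolite were measured by validated LC-MS/MS.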

[2] = tested on: patients with imatinib refractory advanced GIST; assay: Safety and tolerability, DLT and MTD; conditions: schedule A, in combination with 400mg of imatinib
advanced GIST = conditions: cited from earlier work
[3] = dose level −1 (BGJ398 50mg qd, imatinib 400mg qd), day 1, n=1
[4] = second and third line options in GIST

Compound: CCN1CCN(c2ccc(Nc3cc(N(C)C(=O)Nc4c(Cl)c(OC)cc(OC)c4Cl)ncn3)cc2)CC1 [BGJ398]
AUC (0–24h) ([1]; dose level 1 (BGJ398 75mg qd, imatinib 400mg qd), day 1, n=9, mean): 487 (32 – 1153) h x ng/mL
AUC (0–24h) ([1]; dose level 2 (BGJ398 100mg qd, imatinib 400mg qd), day 1, n=1): 309 h x ng/mL
AUC (0–24h) [1, 3]: 25 h x ng/mL
Tmax [1, 3]: 4 h
Tmax ([1]; human, plasma, oral): 5 h
maximum tolerated dose (dose level −1) [2]: 50 mg

Concentration of metabolite day 1 24hr ([1]; dose level 1 (BGJ398 75mg qd, imatinib 400mg qd), n=9, mean): 149 (56 – 395) ng/mL
Concentration of metabolite day 1 24hr ([1]; dose level 2 (BGJ398 100mg qd, imatinib 400mg qd), n=1): 1040 ng/mL
Concentration of metabolite day 1 24hr ([1]; dose level −1 (BGJ398 50mg qd, imatinib 400mg qd), n=3, mean): 54 (26 – 84) ng/mL
Concentration of metabolite day 1 24hr ([1]; dose level −2 (BGJ398 25mg qd, imatinib 400mg qd), n=3, mean): 131 (67 – 209) ng/mL
Compound: Cc1ccc(NC(=O)c2ccc(CN3CCNCC3)cc2)cc1Nc1nccc(-c2cccnc2)n1 [CGP 74588]

Compound: Cc1ccc(NC(=O)c2ccc(CN3CCN(C)CC3)cc2)cc1Nc1nccc(-c2cccnc2)n1 [imatinib]
objective response rate (advanced GIST; first-line, advanced GIST): approximately 50%
overall disease control rate (advanced GIST; first-line, advanced GIST): 80%
median progression free survival (advanced GIST; following initiation of imatinib therapy): 20–24 months
median PFS (advanced GIST; imatinib re-challenge): 1.8 months
median PFS, 95% CI (advanced GIST; imatinib re-challenge): 1.7–3.6 months

Compound: CNC(=O)c1cc(Oc2ccc(NC(=O)Nc3ccc(Cl)c(C(F)(F)F)c3)c(F)c2)ccn1 [regorafenib]
median PFS (advanced GIST; [4]): 4–6 months
response rate (advanced GIST; [4]): 4–7%

Compound: CCN(CC)CCNC(=O)c1c(C)[nH]c(/C=C2\C(=O)Nc3ccc(F)cc32)c1C [sunitinib]
median PFS (advanced GIST; [4]): 4–6 months
response rate (advanced GIST; [4]): 4–7%
